Test results published in ChEMBL document CHEMBL5705902, “Role of G Protein-Coupled Receptor Kinases 2 and 3 in μ-Opioid Receptor Desensitization and Internalization” (Mol Pharmacol, 2015).
Active and inactive are the calls of the source. The calls are words filed in the database; no cut-off is given here.

Legend:
[1] = target: Mu-type opioid receptor (Rattus norvegicus) (UniProt P33535); assay: Inhibition of MOPr desensitization in wistar rat LC neuron cells assessed as reduction in the Met-Enk induced desensitization at 30 uM incubated for 15 mins before in the presence of SP600125; type: functional, cell-based
Target sequence in this assay (P33535 whole entry): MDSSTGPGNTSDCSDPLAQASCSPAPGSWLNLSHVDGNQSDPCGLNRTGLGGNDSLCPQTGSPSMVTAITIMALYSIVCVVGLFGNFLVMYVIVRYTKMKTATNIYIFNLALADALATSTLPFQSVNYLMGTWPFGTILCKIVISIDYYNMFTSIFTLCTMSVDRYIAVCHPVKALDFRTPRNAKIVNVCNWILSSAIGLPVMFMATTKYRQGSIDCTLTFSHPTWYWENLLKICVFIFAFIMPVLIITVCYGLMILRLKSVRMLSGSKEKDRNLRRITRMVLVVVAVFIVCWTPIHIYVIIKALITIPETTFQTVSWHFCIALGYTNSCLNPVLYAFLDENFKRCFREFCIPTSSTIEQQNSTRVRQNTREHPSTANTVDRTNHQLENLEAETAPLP

Homo sapiens = species: Homo sapiens; assay: Inhibition of CAMKK (unknown origin) at 1 uM in presence of 32ATP relative to control
In short: (§1)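 Express screen of 52 purified human kinases run as a radioactive filter-binding assay with 32ATP, at 1 μM inhibitor. ATP was at or below each kinase's calculated Km. Activity is given as percent of the activity without inhibitor. Run in duplicate; mean with S.D.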

[2] = target: c-Jun N-terminal kinase, JNK (Homo sapiens) (UniProt P45983+P53779+P45984); assay: Inhibition of JNK (unknown origin) at 1 uM in presence of 32ATP relative to control; type: protein assay; in short: as §1
[3] = target: Serine/threonine-protein kinase Nek6 (Homo sapiens) (UniProt Q9HC98); assay: Inhibition of human NEK6 assessed as remaining activity at 1 uM in presence of 32ATP relative to control
In short: (§2)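 Express panel of 52 purified human kinases run in vitro. Kinase activity was measured directly by a radioactive filter-binding assay with ³²ATP, at ATP levels at or below each kinase's calculated Km for ATP. The compound was tested at 1 μM. Each assay was run in duplicate, and activity is given as the mean percentage (with S.D.) of activity without inhibitor.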

[4] = target: High affinity nerve growth factor receptor (Homo sapiens) (UniProt P04629); assay: Inhibition of human TrkA assessed as remaining activity at 1 uM in presence of 32ATP relative to control; in short: as §2
[5] = target: Serine/threonine-protein kinase 3 (Homo sapiens) (UniProt Q13188); assay: Inhibition of human MST2 assessed as remaining activity at 1 uM in presence of 32ATP relative to control; in short: as §2
[6] = target: Mu-type opioid receptor (Rattus norvegicus) (UniProt P33535); assay: Inhibition of HA-tagged rat MOPr in HEK293 cells assessed as DAMGO induced MOPr phosphorylation at Ser375 level at 30 uM preincubated for 30 mins by western blot analysis; type: functional, cell-based
In short: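 Serum-starved HEK 293 cells stably expressing HA-rat MOPr were pretreated with inhibitor for 30 min, then DAMGO 10 μM for 5 min. Receptor was enriched on WGA-agarose overnight at 4°C and blotted for pSer375. Densitometry was done in duplicate and normalized to total HA-MOPr; n = 3.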
Target sequence in this assay (P33535 whole entry): as above

[7] = target: Serine/threonine-protein kinase STK11 (Homo sapiens) (UniProt Q15831); assay: Inhibition of human LKB1 assessed as remaining activity at 1 uM in presence of 32ATP relative to control; in short: as §2
[8] = target: Insulin-like growth factor 1 receptor (Homo sapiens) (UniProt P08069); assay: Inhibition of human IGF1R assessed as remaining activity at 1 uM in presence of 32ATP relative to control; in short: as §2
[9] = target: RAC-alpha serine/threonine-protein kinase (Homo sapiens) (UniProt P31749); assay: Inhibition of human PKBa assessed as remaining activity at 1 uM in presence of 32ATP relative to control; in short: as §2
[10] = target: Dual specificity mitogen-activated protein kinase kinase 1 (Homo sapiens) (UniProt Q02750); assay: Inhibition of human MKK1 assessed as remaining activity at 1 uM in presence of 32ATP relative to control; in short: as §2
[11] = target: Mu-type opioid receptor (Rattus norvegicus) (UniProt P33535); assay: Inhibition of MOPr desensitization (unknown origin) assessed as reduction in the DAMGO induced desensitization at 3 to 30 uM incubated for 15 mins; conditions: dose 3-30 µM
Target sequence in this assay (P33535 whole entry, looked up): as the sequence (P33535 whole entry) above

[12] = target: Mu-type opioid receptor (Rattus norvegicus) (UniProt P33535); assay: Inhibition of HA-tagged rat MOPr stably expressing in HEK293 cells assessed as increase in DAMGO-induced Elk1 phosphorylation level at 30 uM preincubated for 30 mins by westernblot analysis; type: functional, cell-based
In short: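 HA-MOPr HEK 293 cells were serum-starved 24 h and pretreated with inhibitor (30 μM) for 30 min, then given DAMGO 10 μM for 5 min.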
Target sequence in this assay (P33535 whole entry): as above

[13] = target: Eukaryotic elongation factor 2 kinase (Homo sapiens) (UniProt O00418); assay: Inhibition of human EF2K assessed as remaining activity at 1 uM in presence of 32ATP relative to control; in short: as §1
[14] = target: Dual specificity tyrosine-phosphorylation-regulated kinase 1A (Homo sapiens) (UniProt Q13627); assay: Inhibition of human DYRK1A assessed as remaining activity at 1 uM in presence of 32ATP relative to control; in short: as §1
[15] = target: Serine/threonine-protein kinase PAK 4 (Homo sapiens) (UniProt O96013); assay: Inhibition of human PAK4 assessed as remaining activity at 1 uM in presence of 32ATP relative to control; in short: as §2
[16] = target: Serine/threonine-protein kinase N2 (Homo sapiens) (UniProt Q16513); assay: Inhibition of human PRK2 at 1 uM in presence of 32ATP relative to control; in short: as §2
[17] = target: Dual specificity protein kinase TTK (Homo sapiens) (UniProt P33981); assay: Inhibition of human TTK assessed as remaining activity at 1 uM in presence of 32ATP relative to control; in short: as §2
[18] = target: 3-phosphoinositide-dependent protein kinase 1 (Homo sapiens) (UniProt O15530); assay: Inhibition of human PDK1 assessed as remaining activity at 1 uM in presence of 32ATP relative to control
[19] = target: Mu-type opioid receptor (Rattus norvegicus) (UniProt P33535); assay: Inhibition of HA-tagged rat MOPr in HEK293 cells assessed as reduction in DAMGO induced MOPr internalization level at 30 uM preincubated for 30 mins by ELISA method; type: functional, cell-based
In short: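 Surface HA-MOPr in HEK 293 cells was prelabeled with anti-HA for 1 h at 4°C, then inhibitor (3 or 30 μM) was given for 30 min at 37°C, then DAMGO 10 μM at 37°C. Surface receptor was measured by ELISA and normalized to cells not exposed to DAMGO; n = 3–4.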
Target sequence in this assay (P33535 whole entry): as above

[20] = target: Mu-type opioid receptor (Rattus norvegicus) (UniProt P33535); assay: Inhibition of MOPr desensitization (unknown origin) assessed as drop in maximum morphine response at 30 uM incubated for 15 mins relative to control
Target sequence in this assay (P33535 whole entry, looked up): as the sequence (P33535 whole entry) above

[21] = target: Receptor tyrosine-protein kinase erbB-4 (Homo sapiens) (UniProt Q15303); assay: Inhibition of human HER4 assessed as remaining activity at 1 uM in presence of 32ATP relative to control; in short: as §2
[22] = target: Calcium/calmodulin-dependent protein kinase kinase 2 (Homo sapiens) (UniProt Q96RR4); assay: Inhibition of human CAMKKb assessed as remaining activity at 1 uM in presence of 32ATP relative to control; in short: as §1
[23] = target: cAMP-dependent protein kinase (PKA) (Homo sapiens) (UniProt P22694+P17612+P22612); assay: Inhibition of PKA (unknown origin) at 1 uM in presence of 32ATP relative to control; type: protein assay; in short: as §1
[24] = target: Mu-type opioid receptor (Rattus norvegicus) (UniProt P33535); assay: Inhibition of MOPr desensitization in wistar rat LC neuron cells assessed as reduction in the Met-Enk induced desensitization at 30 uM incubated for 15 mins before in the presence of amlexanox; type: functional, cell-based
Target sequence in this assay (P33535 whole entry): as above

[25] = target: Mitogen-activated protein kinase 8 (Homo sapiens) (UniProt P45983); assay: Inhibition of human JNK1 assessed as remaining activity at 1 uM in presence of 32ATP relative to control; in short: as §2
Mitogen-activated protein kinase 8 (Homo sapiens), sequence (P45983 whole entry): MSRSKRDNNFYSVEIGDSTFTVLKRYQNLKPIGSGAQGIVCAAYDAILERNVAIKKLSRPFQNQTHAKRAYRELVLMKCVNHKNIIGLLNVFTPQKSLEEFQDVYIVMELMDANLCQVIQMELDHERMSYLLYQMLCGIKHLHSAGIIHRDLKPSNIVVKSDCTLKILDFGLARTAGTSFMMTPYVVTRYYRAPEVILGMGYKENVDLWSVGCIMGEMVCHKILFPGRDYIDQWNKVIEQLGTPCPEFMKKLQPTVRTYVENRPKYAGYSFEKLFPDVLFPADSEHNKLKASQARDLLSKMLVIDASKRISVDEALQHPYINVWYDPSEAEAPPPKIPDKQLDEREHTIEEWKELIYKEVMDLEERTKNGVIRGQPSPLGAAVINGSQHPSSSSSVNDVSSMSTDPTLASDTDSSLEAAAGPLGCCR

Serine/threonine-protein kinase N2 (Homo sapiens), sequence (Q16513 whole entry, looked up): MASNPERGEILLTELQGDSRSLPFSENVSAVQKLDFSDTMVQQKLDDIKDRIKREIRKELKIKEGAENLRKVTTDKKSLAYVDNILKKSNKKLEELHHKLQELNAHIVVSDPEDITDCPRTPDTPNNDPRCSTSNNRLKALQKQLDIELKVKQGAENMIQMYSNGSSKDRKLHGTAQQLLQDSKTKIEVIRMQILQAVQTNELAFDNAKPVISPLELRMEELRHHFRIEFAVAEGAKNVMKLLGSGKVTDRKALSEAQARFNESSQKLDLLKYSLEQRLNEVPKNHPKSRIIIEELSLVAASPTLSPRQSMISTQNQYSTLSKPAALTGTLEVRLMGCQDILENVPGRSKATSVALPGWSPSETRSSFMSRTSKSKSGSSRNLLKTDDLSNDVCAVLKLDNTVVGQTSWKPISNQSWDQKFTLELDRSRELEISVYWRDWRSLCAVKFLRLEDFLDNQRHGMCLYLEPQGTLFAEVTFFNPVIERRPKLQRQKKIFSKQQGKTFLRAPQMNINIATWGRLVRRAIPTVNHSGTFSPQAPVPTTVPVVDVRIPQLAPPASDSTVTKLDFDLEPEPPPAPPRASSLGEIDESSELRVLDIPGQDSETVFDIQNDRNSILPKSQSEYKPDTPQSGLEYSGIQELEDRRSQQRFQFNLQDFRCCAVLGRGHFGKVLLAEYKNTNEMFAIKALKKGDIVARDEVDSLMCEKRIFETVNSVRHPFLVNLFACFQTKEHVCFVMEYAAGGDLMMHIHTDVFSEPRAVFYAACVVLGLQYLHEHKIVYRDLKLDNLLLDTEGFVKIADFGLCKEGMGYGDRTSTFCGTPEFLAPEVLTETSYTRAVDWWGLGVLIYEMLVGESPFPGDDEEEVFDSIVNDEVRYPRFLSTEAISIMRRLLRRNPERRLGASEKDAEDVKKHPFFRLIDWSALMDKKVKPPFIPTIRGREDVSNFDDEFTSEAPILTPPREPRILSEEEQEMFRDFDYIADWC
Serine/threonine-protein kinase Nek6 (Homo sapiens), sequence (Q9HC98 whole entry): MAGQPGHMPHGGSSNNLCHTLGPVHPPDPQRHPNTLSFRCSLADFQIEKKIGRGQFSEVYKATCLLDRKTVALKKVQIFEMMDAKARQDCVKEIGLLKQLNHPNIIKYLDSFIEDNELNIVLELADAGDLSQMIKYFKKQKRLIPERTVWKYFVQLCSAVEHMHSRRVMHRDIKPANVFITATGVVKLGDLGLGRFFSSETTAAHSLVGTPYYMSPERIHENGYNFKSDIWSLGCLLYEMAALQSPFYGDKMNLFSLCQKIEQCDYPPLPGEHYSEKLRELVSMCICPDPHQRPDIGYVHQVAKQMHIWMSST
Serine/threonine-protein kinase 3 (Homo sapiens), sequence (Q13188 whole entry): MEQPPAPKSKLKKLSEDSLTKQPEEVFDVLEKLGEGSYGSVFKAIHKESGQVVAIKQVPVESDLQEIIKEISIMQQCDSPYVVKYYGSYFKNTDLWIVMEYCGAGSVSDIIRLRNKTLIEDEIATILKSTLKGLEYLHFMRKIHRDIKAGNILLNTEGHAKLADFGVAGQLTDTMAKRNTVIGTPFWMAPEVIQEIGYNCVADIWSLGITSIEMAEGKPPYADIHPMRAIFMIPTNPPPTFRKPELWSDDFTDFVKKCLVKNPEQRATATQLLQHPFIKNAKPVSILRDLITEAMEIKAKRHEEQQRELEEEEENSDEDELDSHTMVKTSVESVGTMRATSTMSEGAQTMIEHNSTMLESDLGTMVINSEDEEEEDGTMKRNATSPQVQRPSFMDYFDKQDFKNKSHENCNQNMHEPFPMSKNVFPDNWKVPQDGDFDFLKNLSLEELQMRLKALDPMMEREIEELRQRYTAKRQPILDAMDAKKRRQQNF
Dual specificity protein kinase TTK (Homo sapiens), sequence (P33981 whole entry): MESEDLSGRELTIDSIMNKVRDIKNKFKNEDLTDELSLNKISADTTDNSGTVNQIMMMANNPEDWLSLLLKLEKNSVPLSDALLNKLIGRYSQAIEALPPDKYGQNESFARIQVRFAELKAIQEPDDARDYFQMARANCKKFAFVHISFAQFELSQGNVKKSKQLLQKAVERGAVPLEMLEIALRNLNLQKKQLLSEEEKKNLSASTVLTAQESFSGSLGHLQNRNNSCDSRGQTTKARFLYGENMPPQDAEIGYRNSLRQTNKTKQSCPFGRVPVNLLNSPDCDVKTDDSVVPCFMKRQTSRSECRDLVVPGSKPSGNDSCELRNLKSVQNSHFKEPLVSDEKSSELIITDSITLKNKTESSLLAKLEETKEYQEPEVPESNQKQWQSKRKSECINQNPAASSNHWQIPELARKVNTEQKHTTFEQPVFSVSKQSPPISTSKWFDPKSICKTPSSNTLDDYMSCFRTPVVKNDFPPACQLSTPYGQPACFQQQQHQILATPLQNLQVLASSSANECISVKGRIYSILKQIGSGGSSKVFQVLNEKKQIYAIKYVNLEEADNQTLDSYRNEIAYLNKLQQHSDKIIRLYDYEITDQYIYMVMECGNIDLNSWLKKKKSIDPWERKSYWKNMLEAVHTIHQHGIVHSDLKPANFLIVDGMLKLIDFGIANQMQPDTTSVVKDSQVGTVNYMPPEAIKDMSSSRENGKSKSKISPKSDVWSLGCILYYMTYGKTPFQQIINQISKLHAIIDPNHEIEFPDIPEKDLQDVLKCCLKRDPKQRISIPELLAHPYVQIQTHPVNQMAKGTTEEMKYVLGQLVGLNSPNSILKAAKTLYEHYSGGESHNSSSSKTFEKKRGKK
RAC-alpha serine/threonine-protein kinase (Homo sapiens), sequence (P31749 whole entry): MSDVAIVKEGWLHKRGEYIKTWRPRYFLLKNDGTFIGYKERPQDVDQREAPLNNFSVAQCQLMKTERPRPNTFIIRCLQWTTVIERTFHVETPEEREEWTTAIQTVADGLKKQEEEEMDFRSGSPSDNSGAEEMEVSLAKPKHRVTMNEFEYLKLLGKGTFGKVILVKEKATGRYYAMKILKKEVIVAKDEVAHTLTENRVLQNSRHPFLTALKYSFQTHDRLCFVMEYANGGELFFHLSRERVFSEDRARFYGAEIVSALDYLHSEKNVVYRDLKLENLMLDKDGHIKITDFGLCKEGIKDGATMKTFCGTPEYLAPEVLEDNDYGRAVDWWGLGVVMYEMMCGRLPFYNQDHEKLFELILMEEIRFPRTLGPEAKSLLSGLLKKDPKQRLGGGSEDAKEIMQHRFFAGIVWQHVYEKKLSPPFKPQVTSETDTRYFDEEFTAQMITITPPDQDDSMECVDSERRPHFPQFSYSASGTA
Serine/threonine-protein kinase STK11 (Homo sapiens), sequence (Q15831 whole entry): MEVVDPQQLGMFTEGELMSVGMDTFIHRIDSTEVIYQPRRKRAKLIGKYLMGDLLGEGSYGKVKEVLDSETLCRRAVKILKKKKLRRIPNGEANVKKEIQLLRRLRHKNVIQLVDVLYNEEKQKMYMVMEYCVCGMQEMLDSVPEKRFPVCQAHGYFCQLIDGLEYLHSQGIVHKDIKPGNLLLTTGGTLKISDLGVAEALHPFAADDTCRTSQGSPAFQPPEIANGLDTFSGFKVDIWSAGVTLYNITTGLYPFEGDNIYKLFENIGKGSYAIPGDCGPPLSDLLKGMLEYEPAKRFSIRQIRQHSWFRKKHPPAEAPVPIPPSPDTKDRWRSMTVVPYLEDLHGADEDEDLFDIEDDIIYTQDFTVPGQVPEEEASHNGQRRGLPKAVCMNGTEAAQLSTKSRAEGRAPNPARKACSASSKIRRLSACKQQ

Cn1c(CNc2cccc(C(=O)NCc3ccccc3C(F)(F)F)c2)nnc1-c1ccncc1
inhibition [1]: inactive
inhibition (Homo sapiens): < 20%
inhibition [2]: < 20%
Activity [3]: 95%
Activity [4]: 106%
Activity [5]: 89%
inhibition [6]: Active
Activity [7]: 91%
Activity [8]: 103%
Activity [9]: 83%
Activity [10]: 88%
inhibition [11]: Active
inhibition [12]: inactive
Activity [13]: 103%
Activity [14]: 112%
Activity [15]: 101%
inhibition [16]: 93%
Activity [17]: 89%
Activity [18]: 93%
inhibition [19]: Active
inhibition [20]: 44%
Activity [21]: 86%
Activity [22]: 69%
inhibition [23]: < 20%
inhibition [24]: inactive
Activity [25]: 93%
